The source of these data is ChEMBL document CHEMBL2040768, “Synthesis, antimicrobial and cytotoxic activities of sulfone linked bis heterocycles” (Eur J Med Chem, 2012).

Assay [1] deals with Klebsiella pneumoniae. The assay can be described thus: Antibacterial activity against Klebsiella pneumoniae at 100 ug/ml after 24 hrs by agar well diffusion method. The class given is functional. The following applies: for zone of inhibition at 100 µg/mL: read-out: DIZ. An outline of the steps: (§1)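 Agar well diffusion. Nutrient plates swabbed with 24 h broth culture of the bacterium; 6 mm wells bored and loaded with DMSO solutions of compound (wells at 50 and 100 per well). Chloramphenicol positive control, DMSO negative control. Plates held 37 °C, 24 h; inhibition zone diameter (mm) measured, mean of duplicates.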

The test system of assay [2] is Bacillus subtilis. The assay can be described thus: Antibacterial activity against Bacillus subtilis at 50 ug/ml after 24 hrs by agar well diffusion method. The class given is functional. Conditions: for zone of inhibition at 50 µg/mL: read-out: DIZ. In a few lines:
as §1

Assay [3] has as its system Staphylococcus aureus. The assay can be described thus: Antibacterial activity against Staphylococcus aureus at 100 ug/ml after 24 hrs by agar well diffusion method. In kind it is functional. The following applies: for zone of inhibition at 100 µg/mL: read-out: DIZ. An outline of the steps:
as §1

For assay [4], the system named is Bacillus subtilis. The assay is described as follows: Antibacterial activity against Bacillus subtilis at 100 ug/ml after 24 hrs by agar well diffusion method. The class given is functional. The following applies: for zone of inhibition at 100 µg/mL: read-out: DIZ. An outline of the steps:
as §1

In assay [5] the test system is Klebsiella pneumoniae. The assay is described as follows: Antibacterial activity against Klebsiella pneumoniae at 50 ug/ml after 24 hrs by agar well diffusion method. The class given is functional. The following applies: for zone of inhibition at 50 µg/mL: read-out: DIZ. In a few lines:
as §1

Assay [6] relates to Pseudomonas aeruginosa. The assay is described as follows: Antibacterial activity against Pseudomonas aeruginosa at 50 ug/ml after 24 hrs by agar well diffusion method. The following applies: for zone of inhibition at 50 µg/mL: read-out: DIZ. The class given is functional. An outline of the steps:
as §1

Assay [7] relates to Penicillium chrysogenum. The assay is described as follows: Antifungal activity against Penicillium chrysogenum at 100 ug/ml after 48 hrs by agar well diffusion method. The following applies: for zone of inhibition at 100 µg/mL: read-out: DIZ. In kind it is functional. An outline of the steps: (§2)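 Fungal agar well diffusion. Plates swabbed with fungal culture, 6 mm wells filled with DMSO solutions of compound (50 and 100 per well). Ketoconazole positive and DMSO negative controls. Plates incubated 28 °C for 48 h; zone of inhibition diameter (mm) read, average of duplicates.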

Assay [8] relates to Aspergillus niger. The assay is described as follows: Antifungal activity against Aspergillus niger at 50 ug/ml after 48 hrs by agar well diffusion method. The class given is functional. The following applies: for zone of inhibition at 50 µg/mL: read-out: DIZ. An outline of the steps: as §2
The test system of assay [9] is Aspergillus niger. The assay can be described thus: Antifungal activity against Aspergillus niger at 100 ug/ml after 48 hrs by agar well diffusion method. In kind it is functional. Conditions: for zone of inhibition at 100 µg/mL: read-out: DIZ. An outline of the steps: as §2
Assay [10] concerns Penicillium chrysogenum. The assay is described as follows: Antifungal activity against Penicillium chrysogenum at 50 ug/ml after 48 hrs by agar well diffusion method. Conditions: for zone of inhibition at 50 µg/mL: read-out: DIZ. The class given is functional. An outline of the steps: as §2
For the next assay, the system named is A549. The assay can be described thus: Cytotoxicity against human A549 cells up to 0.2 mM after 72 hrs by MTT assay.
For assay [11], the system named is Staphylococcus aureus. The assay is described as follows: Antibacterial activity against Staphylococcus aureus at 50 ug/ml after 24 hrs by agar well diffusion method. The following applies: for zone of inhibition at 50 µg/mL: read-out: DIZ. In kind it is functional. An outline of the steps: as §1
The subject of assay [12] is Pseudomonas aeruginosa. The assay is described as follows: Antibacterial activity against Pseudomonas aeruginosa at 100 ug/ml after 24 hrs by agar well diffusion method. In kind it is functional. Conditions: for zone of inhibition at 100 µg/mL: read-out: DIZ. An outline of the steps:
as §1

Calls of active or inactive are those of the source. No cut-off for these calls is given here.

With `O=S(=O)(Cc1nnc(CS(=O)(=O)C2CNN=C2S(=O)(=O)c2ccc(Cl)cc2)s1)Nc1ccc(Cl)cc1` (stereo unspecified), the zone of inhibition at 100 µg/mL with Klebsiella pneumoniae [1] was determined as 28 mm; in the assay with Staphylococcus aureus [3], 27 mm; with Bacillus subtilis [4], 26 mm; in the assay on Penicillium chrysogenum [7] it was 31 mm; with Aspergillus niger [9], 29 mm; in the assay with Pseudomonas aeruginosa [12], 23 mm. Also, the zone of inhibition at 50 µg/mL stood at 25 mm with Bacillus subtilis [2]; 25 mm with Klebsiella pneumoniae [5]; 22 mm in the assay with Pseudomonas aeruginosa [6]; 28 mm with Aspergillus niger [8]; 28 mm in the assay with Penicillium chrysogenum [10]; 24 mm with Staphylococcus aureus [11]. Besides, the outcome in the assay on A549 was inactive.

As for `Cc1ccc(NS(=O)(=O)Cc2nnc(CS(=O)(=O)c3c[nH]cc3S(=O)(=O)c3ccc(C)cc3)n2N)cc1`, the zone of inhibition at 100 µg/mL was 23 mm in the assay with Klebsiella pneumoniae [1]; 18 mm in the assay on Staphylococcus aureus [3]; 21 mm with Bacillus subtilis [4]; 21 mm with Penicillium chrysogenum [7]; 19 mm in the assay with Aspergillus niger [9]; 15 mm with Pseudomonas aeruginosa [12]. Also, the zone of inhibition at 50 µg/mL in the assay on Bacillus subtilis [2] worked out at 19 mm; in the assay on Klebsiella pneumoniae [5], 21 mm; in the assay with Pseudomonas aeruginosa [6], 13 mm; with Aspergillus niger [8], 18 mm; with Penicillium chrysogenum [10] it was 18 mm; in the assay on Staphylococcus aureus [11] it was 16 mm. Besides, in the assay on A549, the outcome was inactive.

In the case of `Nn1c(CS(=O)(=O)Nc2ccccc2)nnc1CS(=O)(=O)c1c[nH]nc1S(=O)(=O)c1ccccc1`, the zone of inhibition at 100 µg/mL was determined as 26 mm with Klebsiella pneumoniae [1]; 21 mm in the assay with Staphylococcus aureus [3]; 23 mm in the assay on Bacillus subtilis [4]; 23 mm in the assay with Penicillium chrysogenum [7]; 23 mm in the assay with Aspergillus niger [9]; 17 mm in the assay on Pseudomonas aeruginosa [12]. The zone of inhibition at 50 µg/mL in the assay with Bacillus subtilis [2] was 19 mm; with Klebsiella pneumoniae [5] it was 24 mm; in the assay with Pseudomonas aeruginosa [6], 15 mm; in the assay with Aspergillus niger [8] it was 19 mm; with Penicillium chrysogenum [10], 20 mm; in the assay on Staphylococcus aureus [11], 19 mm. Also, the outcome in the assay with A549 was inactive.

As for `O=S(=O)(/C=C/S(=O)(=O)c1ccc(Cl)cc1)Cc1nnc(CS(=O)(=O)Nc2ccc(Cl)cc2)s1`, the zone of inhibition at 100 µg/mL in the assay on Klebsiella pneumoniae [1] came out at 35 mm; with Staphylococcus aureus [3] it was 32 mm; in the assay with Bacillus subtilis [4] it was 29 mm; with Penicillium chrysogenum [7], 35 mm; in the assay on Aspergillus niger [9] it was 33 mm; in the assay with Pseudomonas aeruginosa [12], 27 mm. Also, the zone of inhibition at 50 µg/mL with Bacillus subtilis [2] stood at 27 mm; in the assay on Klebsiella pneumoniae [5], 33 mm; in the assay with Pseudomonas aeruginosa [6] it was 25 mm; in the assay with Aspergillus niger [8], 31 mm; with Penicillium chrysogenum [10], 32 mm; in the assay on Staphylococcus aureus [11], 29 mm. The result with A549 was inactive.

For the molecule `O=S(=O)(/C=C/S(=O)(=O)c1ccccc1)Cc1nnc(CS(=O)(=O)Nc2ccccc2)s1`, the zone of inhibition at 100 µg/mL with Klebsiella pneumoniae [1] is 26 mm; with Staphylococcus aureus [3], 21 mm; in the assay on Bacillus subtilis [4], 24 mm; with Penicillium chrysogenum [7] it was 24 mm; in the assay on Aspergillus niger [9] it was 22 mm; in the assay on Pseudomonas aeruginosa [12], 17 mm. The zone of inhibition at 50 µg/mL with Bacillus subtilis [2] came out at 22 mm; in the assay on Klebsiella pneumoniae [5], 24 mm; with Pseudomonas aeruginosa [6], 16 mm; with Aspergillus niger [8], 19 mm; in the assay on Penicillium chrysogenum [10] it was 21 mm; with Staphylococcus aureus [11] it was 19 mm. In addition, the outcome with A549 was inactive.

As for `O=S(=O)(Cc1nnc(CS(=O)(=O)c2c[nH]cc2S(=O)(=O)c2ccc(Cl)cc2)s1)Nc1ccc(Cl)cc1`, the zone of inhibition at 100 µg/mL with Klebsiella pneumoniae [1] amounted to 30 mm; in the assay with Staphylococcus aureus [3], 27 mm; with Bacillus subtilis [4], 29 mm; in the assay on Penicillium chrysogenum [7], 33 mm; in the assay with Aspergillus niger [9], 31 mm; in the assay with Pseudomonas aeruginosa [12], 25 mm. Besides, the zone of inhibition at 50 µg/mL is 27 mm in the assay with Bacillus subtilis [2]; 29 mm in the assay on Klebsiella pneumoniae [5]; 23 mm with Pseudomonas aeruginosa [6]; 29 mm in the assay with Aspergillus niger [8]; 30 mm in the assay on Penicillium chrysogenum [10]; 26 mm with Staphylococcus aureus [11]. Also, the outcome in the assay on A549 was inactive.

As for `Cc1ccc(NS(=O)(=O)Cc2nnc(CS(=O)(=O)/C=C/S(=O)(=O)c3ccc(C)cc3)o2)cc1`, the “diameter of the inhibition zone (DIZ)” value in the assay with Klebsiella pneumoniae [1], in the assay on Bacillus subtilis [2], with Staphylococcus aureus [3], with Bacillus subtilis [4], in the assay on Klebsiella pneumoniae [5] and with Pseudomonas aeruginosa [6] was “inactive” throughout. The “diameter of the inhibition zone (DIZ)” value in the assay with Penicillium chrysogenum [7], in the assay with Aspergillus niger [8], with Aspergillus niger [9], in the assay on Penicillium chrysogenum [10], in the assay with Staphylococcus aureus [11] and in the assay with Pseudomonas aeruginosa [12] was “inactive” each time. In addition, the result in the assay on A549 was inactive.

`O=S(=O)(Cc1nnc(CS(=O)(=O)c2c[nH]nc2S(=O)(=O)c2ccc(Cl)cc2)s1)Nc1ccc(Cl)cc1`: the zone of inhibition at 100 µg/mL was found to be 33 mm in the assay with Klebsiella pneumoniae [1]; 29 mm with Staphylococcus aureus [3]; 31 mm with Bacillus subtilis [4]; 34 mm in the assay with Penicillium chrysogenum [7]; 32 mm in the assay with Aspergillus niger [9]; 26 mm in the assay with Pseudomonas aeruginosa [12]. Also, the zone of inhibition at 50 µg/mL in the assay on Bacillus subtilis [2] was determined as 28 mm; in the assay with Klebsiella pneumoniae [5] it was 30 mm; in the assay on Pseudomonas aeruginosa [6] it was 24 mm; with Aspergillus niger [8], 30 mm; in the assay with Penicillium chrysogenum [10], 31 mm; in the assay with Staphylococcus aureus [11], 27 mm. Further, the outcome in the assay on A549 was inactive.

Regarding `O=S(=O)(Cc1nnc(CS(=O)(=O)c2c[nH]nc2S(=O)(=O)c2ccc(Cl)cc2)o1)Nc1ccc(Cl)cc1`, the zone of inhibition at 100 µg/mL is 24 mm in the assay on Klebsiella pneumoniae [1]; 23 mm with Staphylococcus aureus [3]; 22 mm with Bacillus subtilis [4]; 24 mm in the assay on Penicillium chrysogenum [7]; 23 mm with Aspergillus niger [9]; 21 mm in the assay on Pseudomonas aeruginosa [12]. Moreover, the zone of inhibition at 50 µg/mL is 21 mm in the assay with Bacillus subtilis [2]; 23 mm with Klebsiella pneumoniae [5]; 19 mm in the assay with Pseudomonas aeruginosa [6]; 20 mm in the assay with Aspergillus niger [8]; 21 mm in the assay with Penicillium chrysogenum [10]; 20 mm with Staphylococcus aureus [11]. Further, the result with A549 was inactive.

On to `Cc1ccc(NS(=O)(=O)Cc2nnc(CS(=O)(=O)C3CNN=C3S(=O)(=O)c3ccc(C)cc3)n2N)cc1` (stereo unspecified), for which the zone of inhibition at 100 µg/mL in the assay with Klebsiella pneumoniae [1] was determined as 20 mm; in the assay on Staphylococcus aureus [3], 15 mm; in the assay with Bacillus subtilis [4], 18 mm; with Penicillium chrysogenum [7], 18 mm; in the assay with Aspergillus niger [9] it was 16 mm; in the assay with Pseudomonas aeruginosa [12], 15 mm. In addition, the zone of inhibition at 50 µg/mL in the assay with Bacillus subtilis [2] is 16 mm; in the assay with Klebsiella pneumoniae [5], 18 mm; in the assay on Pseudomonas aeruginosa [6], 12 mm; in the assay on Aspergillus niger [8] it was 13 mm; with Penicillium chrysogenum [10], 15 mm; with Staphylococcus aureus [11], 13 mm. Also, in the assay with A549, the outcome was inactive.

Take `Cc1ccc(NS(=O)(=O)Cc2nnc(CS(=O)(=O)c3c[nH]nc3S(=O)(=O)c3ccc(C)cc3)n2N)cc1`: the zone of inhibition at 100 µg/mL worked out at 22 mm with Klebsiella pneumoniae [1]; 17 mm with Staphylococcus aureus [3]; 20 mm with Bacillus subtilis [4]; 18 mm with Penicillium chrysogenum [7]; 19 mm with Aspergillus niger [9]; 14 mm in the assay on Pseudomonas aeruginosa [12]. In addition, the zone of inhibition at 50 µg/mL in the assay on Bacillus subtilis [2] worked out at 18 mm; with Klebsiella pneumoniae [5], 20 mm; in the assay on Pseudomonas aeruginosa [6], 12 mm; in the assay with Aspergillus niger [8] it was 16 mm; in the assay on Penicillium chrysogenum [10], 14 mm; in the assay on Staphylococcus aureus [11] it was 16 mm. For the same molecule, in the assay on A549, the outcome was inactive.

Turning to `Cc1ccc(NS(=O)(=O)Cc2nnc(CS(=O)(=O)C3CNN=C3S(=O)(=O)c3ccc(C)cc3)o2)cc1` (stereo unspecified), the “diameter of the inhibition zone (DIZ)” value in the assay with Klebsiella pneumoniae [1], in the assay with Bacillus subtilis [2], in the assay on Staphylococcus aureus [3], in the assay with Bacillus subtilis [4], in the assay on Klebsiella pneumoniae [5] and in the assay with Pseudomonas aeruginosa [6] was “inactive” each time. The “diameter of the inhibition zone (DIZ)” value in the assay on Penicillium chrysogenum [7], with Aspergillus niger [8], in the assay with Aspergillus niger [9], in the assay on Penicillium chrysogenum [10], in the assay on Staphylococcus aureus [11] and with Pseudomonas aeruginosa [12] was “inactive” in each case. Besides, the outcome in the assay on A549 was inactive.
